Source: PubChem (several laboratories)
Compounds with a hit are over-represented: about 1.4% of the library has one in this group of screens.
SR-BI DiI-HDL act – activators of SR-BI mediated DiI-HDL uptake, primary screen, ldlA[mSR-BI] CHO cells, DiI fluorescence; 320,000 compounds, 0.096% hits; activation, % at 12.5 µM; 3 h; 100 = double the neutral-control signal;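 active means mean replicate activation of at least 60% and every replicate at or above 60%; inconclusive means mean or all-replicate condition met, but not both; inactive means mean below 60% and not all replicates reaching 60%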
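system = CHO ldlA[mSR-BI] cells, LDL receptor-null, SR-BI overexpressing | medium = Ham's F12 with 0.5% BSA, HEPES 25 mM, pH 7.4 | probe or stimulus = DiI-HDL 10 µg/mL | compound dosing = single-point compound dose | incubation = compound exposure 3 h, 37 °C | technique = DiI fluorescence, bottom read | read-out = cell-associated DiI fluorescence as measure of HDL uptake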
PKA-R2B act – activators of PKA-R2B holoenzyme, primary screen, biochemical, fluorescence polarization, Cy5-IP20, human; cAMP-dependent protein kinase catalytic subunit beta (Homo sapiens) + cAMP-dependent …; PKA-R2B holoenzyme dissociation; R2B truncated from residue 108, S112A mutant; 0% DMSO only, 100% 113 µM cGMP; activation, % at 11.4 µM; 340,000 compounds, 0.079% hits;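 active means activation above a cutoff set at the mean over all compounds plus 3 SD, cut at about 18% in these data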;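 further: higher means more holoenzyme dissociation and a rise in polarization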
Target sequence (P31323 whole entry, looked up, other chains not shown, the tested form may be a part): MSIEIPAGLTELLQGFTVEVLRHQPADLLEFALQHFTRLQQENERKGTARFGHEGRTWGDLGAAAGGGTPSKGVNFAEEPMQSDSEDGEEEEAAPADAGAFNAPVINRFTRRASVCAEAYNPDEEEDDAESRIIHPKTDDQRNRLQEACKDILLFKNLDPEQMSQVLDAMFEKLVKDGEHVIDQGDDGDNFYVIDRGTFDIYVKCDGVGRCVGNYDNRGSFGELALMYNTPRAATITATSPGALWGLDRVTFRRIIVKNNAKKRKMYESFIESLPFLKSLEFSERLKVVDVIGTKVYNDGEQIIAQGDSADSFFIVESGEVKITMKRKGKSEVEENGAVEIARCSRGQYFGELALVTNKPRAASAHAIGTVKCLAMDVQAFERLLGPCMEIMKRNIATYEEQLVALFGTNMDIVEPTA
PKA-R1A act – activators of PKA-R1A holoenzyme, primary screen, biochemical, fluorescence polarization, Cy5-IP20, bovine R1A, mouse PKAc; 340,000 compounds, 0.083% hits; cAMP-dependent protein kinase type I-alpha regulatory subunit (Bos taurus) + …; PKA-R1A dissociation; scaled: DMSO 0%, 113 µM cGMP 100%; AID 504707, 2011; activation, % at 11.4 µM;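 active means percent activation above the mean of all tested compounds plus 3 SD, cut at about 19% in these data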;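 further: higher means more PKAc released from R1A so a rise in polarization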
SR-BI DiI inh – inhibitors of SR-BI mediated HDL lipid uptake, primary screen, ldlA[mSR-BI] cells, fluorescence, single point. Scavenger receptor class B member 1 (Mus musculus), Q61009. ldlA[mSR-BI] CHO cells, DiI-HDL uptake fluorescence, 3 h. inhibition, % at 12.5 µM. 320,000 compounds, 0.96% hits. AID 488896, 2010;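 active means mean replicate inhibition of at least 70% and a set share of replicates each scoring 70 or more; inconclusive means meets just one of the two criteria; inactive means fails both criteria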
Vif inh – HIV Vif self-association inhibitors, primary screen, imaging, HEK293T, single point; HEK293T cells, Vif self-association by quenched fluorescence, 24 h; inhibition, % at 7.49 µM; 340,000 compounds, 0.35% hits; AID 602346, 2012; in the data active means inhibition above about 50%, passing the limit was not always enough; inconclusive means no clear call, values can overlap the other calls; inactive means below about 31%
R2B FP artifact – fluorescence polarization artefacts, biochemical, artefact control for PKA-R2B activator project. shares compounds with PKA-R2B act. FP artifact counterscreen. activation, % at 11.4 µM. 270 compounds, 6% hits; in the data active means activation above about 20%;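 further: Cy5 labelled IP20 peptide probe with compound but no PKA protein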
PKA-R2B act conf – activators of PKA-R2B holoenzyme, confirmation, biochemical, fluorescence polarization, human. activation, % at 11.4 µM. PKA-R2B complex, activation. 270 compounds, 9% hits. shares compounds with PKA-R2B act. AID 504797, 2011; in the data active means activation above about 19%
Target sequence (P31323 whole entry, looked up): as the sequence (P31323 whole entry, looked up, other chains not shown, the tested form may be a part) above
R1A FP artifact – FP signal interference without PKA proteins, confirmation, artefact control for PKA-R1A activator project, biochemical, fluorescence polarization, triplicate | activation, % at 11.4 µM | shares compounds with PKA-R1A act | 280 compounds, 7% hits | Cy5-IP20 peptide alone, fluorescence polarization artifact counterscreen;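 active means mean activation over triplicate runs exceeds the adjusted cutoff derived for the parent primary screen, cut at about 19% in these data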;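 further: no PKA protein present so any polarization rise reflects compound interference; higher means stronger polarization artifact and likely false positive in parent screen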
PKA-R1A confirm – activators of PKA-R1A holoenzyme, confirmation, biochemical, fluorescence polarization, Cy5-IP20, triplicate; AID 504800, 2011; 280 compounds, 9% hits; PKA-R1A holoenzyme dissociation; shares compounds with PKA-R1A act; activation, % at 11.4 µM;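 active means mean activation over replicate wells exceeds the adjusted hit threshold taken from the earlier primary screen, cut at about 20% in these data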
Each line names hits and unclear results; the compound was inactive in the other large screens (follow-up assays come after a bar, where shown).

CC(C)Cn1c(=O)c(C(=O)NCc2ccccn2)c(O)c2ccccc21	PKA-R2B act 21 | R2B FP artifact inactive | PKA-R2B act conf inactive
Cc1ccc(C(=O)Nc2ccc(N3CCOCC3)cc2)cc1S(=O)(=O)N1CCCCC1	none
Oc1ccccc1OCC(O)c1ccccc1 (centres undefined)	PKA-R2B act 19 | R2B FP artifact inactive | PKA-R2B act conf inactive
CCCC1Nc2ccc(C(=O)O)cc2C2C=CCC12 (centres undefined)	PKA-R2B act 19, PKA-R1A act 23 | R2B FP artifact 21 | PKA-R2B act conf 20 | R1A FP artifact 21 | PKA-R1A confirm 24
COCCN(C(=O)COC(=O)c1cccc2ccccc12)c1c(N)n(Cc2ccccc2)c(=O)[nH]c1=O	none
Cc1cc(C)c2c(n1)nn1c(NCCN3CCOCC3)cc(C)nc21	PKA-R2B act 18 | R2B FP artifact inactive | PKA-R2B act conf inactive
CC(=O)c1ccc(OCC(O)CN2CCN(CC(O)COc3ccc(C(C)=O)cc3)CC2)cc1 (centres undefined)	none
COc1ccc(Nc2cc(C)nc3ncnn23)cc1Cl	PKA-R1A act 22 | R1A FP artifact inactive | PKA-R1A confirm inactive
CCn1c(SCC(=O)NCCc2ccc(Cl)cc2)nnc1-c1cccs1	PKA-R2B act 19 | R2B FP artifact inactive | PKA-R2B act conf inactive
COc1ccc(NC(=O)COc2ccccc2)cc1NC(=O)c1ccco1	none
Cc1ccc(C(=O)N2CCN(c3ccc(C(F)(F)F)cn3)CC2)cc1	PKA-R2B act 20 | R2B FP artifact inactive | PKA-R2B act conf inactive
CCC1=NN2C(=N)/C(=C/c3ccc(OS(=O)(=O)c4ccccc4)cc3)C(=O)N=C2S1	PKA-R2B act 29, PKA-R1A act 22 | R2B FP artifact 23 | PKA-R2B act conf 23 | R1A FP artifact 23 | PKA-R1A confirm 28
COc1ccc(C(=O)NCC(=O)N/N=C/C(C)=C/c2ccccc2)cc1OC	none
COc1ccccc1OCc1ccc(C(=O)Nc2ccccc2)cc1	none
COc1ccc(NC(=O)C2CCN(C(=O)c3ccco3)CC2)c(OC)c1	none (no result: SR-BI DiI-HDL act, SR-BI DiI inh)
Cc1ccccc1COc1ccc2oc(C)c(C(=O)O)c2c1	PKA-R2B act 42, PKA-R1A act 43 (no result: SR-BI DiI-HDL act, SR-BI DiI inh) | R2B FP artifact 60 | PKA-R2B act conf 70 | R1A FP artifact 60 | PKA-R1A confirm 67
Cc1nn(CC(=O)NC2CC2)c(C)c1S(=O)(=O)N(C)C	none (no result: SR-BI DiI-HDL act, SR-BI DiI inh)
COc1ccc(/C=N/NC(=O)CCSc2nc3ccccc3s2)cc1OC	none
CCOc1ccc(CCNC(=O)C(C)N2C(=O)CC(C)(C)Sc3ccccc32)cc1 (centres undefined)	none
CC1=NN(c2ccc([N+](=O)[O-])cc2)C(=O)/C1=C\N(C)C	none
O=C(O)c1ccccc1C(=O)c1ccc(F)c(F)c1	none
Cc1cccc2[nH]c(CN(C)C(=O)CC3C(=O)NCCN3CC(C)(C)C)nc12 (centres undefined)	none
COc1ccc(S(=O)(=O)N2CCC(C(=O)Nc3c(F)cccc3F)CC2)cc1	PKA-R2B act 21 | R2B FP artifact inactive | PKA-R2B act conf inactive
Cc1onc(-c2ccccc2Cl)c1C(=O)NCc1cccnc1	PKA-R2B act 20 | R2B FP artifact inactive | PKA-R2B act conf inactive
CCC(=O)N(Cc1cc2cc(OC)ccc2[nH]c1=O)c1ccc(C)cc1C	PKA-R2B act 21 | R2B FP artifact inactive | PKA-R2B act conf inactive
CSCC[C@H](NC(=O)c1nn(C)c(=O)c2ccccc12)c1nc2ccccc2[nH]1	PKA-R1A act 20 | R1A FP artifact inactive | PKA-R1A confirm inactive
COc1ccc(NC(=O)CN2CCC(C(N)=O)(N3CCCCC3)CC2)c(OC)c1	none
Cc1ccccc1NS(=O)(=O)c1cc(S(C)(=O)=O)ccc1C	PKA-R2B act 19 | R2B FP artifact inactive | PKA-R2B act conf inactive
COc1ccc(Cc2nnc(NC(=O)c3ccc(OC)c(OC)c3)s2)cc1	none
Cc1cccc(C)c1NC(=S)N(Cc1cccs1)C1CCCC1	none
COc1cc(OC)cc(-c2nc(-c3ccccc3OC)no2)c1	PKA-R1A act 19 | R1A FP artifact inactive | PKA-R1A confirm inactive
N#CC(C(=O)NCCc1ccccc1)c1nc2ccccc2nc1N1CCCCC1 (centres undefined)	none
CCCCOC(=O)C(C#N)c1nc2ccccc2nc1N1CCOCC1 (centres undefined)	none
CC(=O)c1cccc(NC(=O)c2cccc(S(=O)(=O)N3CCOCC3)c2)c1	none (no result: SR-BI DiI-HDL act, SR-BI DiI inh)
Nc1nnc(Cc2cccc(Br)c2)s1	PKA-R2B act 20, Vif inh inconclusive | R2B FP artifact inactive | PKA-R2B act conf inactive
Clc1cccc(N/N=C/c2ccc(N3CCOCC3)s2)c1	PKA-R2B act 21 | R2B FP artifact inactive | PKA-R2B act conf inactive
COc1ccc2oc(C(=O)OCC(=O)Nc3ccc(NC(C)=O)cc3)c(C)c2c1	PKA-R2B act 25, PKA-R1A act 20 | R2B FP artifact inactive | PKA-R2B act conf inactive | R1A FP artifact inactive | PKA-R1A confirm inactive
Cc1cc(C(=O)N/N=C/c2ccc([N+](=O)[O-])o2)c(C)o1	none (no result: SR-BI DiI-HDL act, SR-BI DiI inh)
C/C(=N/NC(=O)c1cccs1)c1ccc(NC(=O)COc2ccc(Cl)cc2)cc1	PKA-R1A act 19 (no result: Vif inh) | R1A FP artifact inactive | PKA-R1A confirm inactive
